Only some compounds are listed: those with a hit (about 3.1% of all), similar ones and a draw of the others.
PP1 counter: counter-screen for PP5 inhibitors: inhibitors of human PP1-alpha; P62136; inhibition, % at 6.7 µM; purified PP1alpha, OMFP fluorescence; actives 0.9% (n = 320,000);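 active = inhibition above the mean inhibition of all tested compounds plus 3 SD, computed separately for each screening campaign, cut at about 15% in these data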
NadD block: blocks S. aureus nicotinate mononucleotide adenylyltransferase. purified NadD enzyme, colorimetric absorbance read-out. inhibition, % at 20 µM. actives 0.78% (n = 360,000). AID 602399; in the data active = inhibition above about 26%
PP5 primary: blocks human protein phosphatase 5 activity; purified PP5c, OMFP substrate fluorescence; actives 0.18% (n = 320,000); inhibition, % at 6.7 µM;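 active = inhibition above the campaign's mean inhibition across all tested compounds plus 3 SD, cut at about 9.5% in these data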;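 note: 0% = DMSO only and 100% = 100 µM cantharidin control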
Target sequence (P53041 whole entry, looked up): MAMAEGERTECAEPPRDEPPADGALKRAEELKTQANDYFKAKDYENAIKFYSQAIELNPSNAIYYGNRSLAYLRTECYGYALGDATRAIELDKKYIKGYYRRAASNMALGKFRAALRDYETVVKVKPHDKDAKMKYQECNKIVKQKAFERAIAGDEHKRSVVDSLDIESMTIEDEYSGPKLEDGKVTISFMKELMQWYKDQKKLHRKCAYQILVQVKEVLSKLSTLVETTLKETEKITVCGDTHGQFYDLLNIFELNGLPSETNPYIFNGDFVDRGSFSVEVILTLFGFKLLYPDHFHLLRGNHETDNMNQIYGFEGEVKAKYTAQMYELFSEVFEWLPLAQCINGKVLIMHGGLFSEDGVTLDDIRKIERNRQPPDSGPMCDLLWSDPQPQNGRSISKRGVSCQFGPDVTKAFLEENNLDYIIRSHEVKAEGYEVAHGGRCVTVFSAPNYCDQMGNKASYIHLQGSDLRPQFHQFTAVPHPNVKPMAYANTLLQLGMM
HCV core dimer: HCV core protein dimerization inhibition. TR-FRET GST/Flag-core106 dimerization, 1536-well. AID 1899. inhibition, % at 5 µM. actives 0.33% (n = 300,000);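 active = inhibition above the mean of all tested compounds plus 3 SD, set per screening campaign, cut at about 45% in these data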
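Test system: GST/Flag-tagged HCV core106 proteins; Medium: KF-containing HEPES buffer, pH 7.45, DTT, CHAPS, BSA; Times: compound-protein-antibody incubation 4 h at 22.5 °C; Detection: TR-FRET 671 and 617 nm emission; Benchmarks: wells lacking GST-core106 and wells with excess unlabelled core106.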
Myeloid diff MLP: compounds promoting myeloid differentiation | AID 624256 | calls only at 10 µM | actives 1% (n = 360,000) | ER-HoxA9 myeloid progenitors, lysozyme-GFP differentiation, flow cytometry;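 active = normalized GFP-positive differentiation at or above the plate's own cutoff, the solvent-only control mean plus 3 SD; inconclusive = no clear call, values can overlap the other calls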;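 note: cells exposed to compound for four days before flow analysis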
Fh CTSL1 inh: counter-screen for PFM18AAP inhibitors: inhibitors of F. hepatica cathepsin L1. recombinant F. hepatica cathepsin L1, Z-Leu-Arg-MCA fluorescence. inhibition, % at 5.96 µM. actives 0.49% (n = 300,000). AID 1906;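 active = inhibition above the mean of all tested compounds plus 3 SD, set per screening campaign, cut at about 17% in these data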;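 note: 0% = plate median of test compound wells and 100% = 1 µM Z-Phe-Ala-diazomethylketone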
* hit, by the source's call; i = inactive; ? = inconclusive; · = no result shown; + = active, no number.

SMILES	PP1 counter	NadD block	PP5 primary	HCV core dimer	Myeloid diff MLP	Fh CTSL1 inh
COc1ccc2c(CC(=O)N3CCN(S(=O)(=O)c4ccc(F)cc4)CC3)coc2c1	9	2	2	·	+	·
O=C(NCCN1CCCCCC1)C1CCC(CNS(=O)(=O)c2cccc3cccnc23)CC1 (centres undefined)	5	7	1	3	i	39*
C/C=C\C=C\C(=O)Nc1cccc(C2=NOC3(C2)C[C@H](C(N)=O)N(C(=O)c2ccccc2C(=O)c2ccccc2)C3)c1 (some centres undefined)	8	·	0	50*	·	5
Cc1ccn2c(NC3CCCCC3)c(-c3ccc(SC4CCCCC4)cc3)nc2c1	·	6	·	·	+	·
O=C1C=C(NCCN2CCOCC2)C(=O)c2cnccc21	2	·	1	27	·	100*
COc1ccc(Cn2cc(C(=O)O)c(=O)c3ccccc32)cc1	-2	-3	2	-2	i	-1
Cc1cc(N2C(=O)C(O)=C(C(=O)c3cc4ccccc4o3)C2c2cccs2)no1 (centres undefined)	19*	7	3	13	i	0
CC(C)(C)N=C1NN=C(c2ccc(Cl)cc2)CS1	-1	-2	2	-1	i	21*
NC(=O)c1ccc(N=Cc2c(O)ccc3ccccc23)cc1	0	2	2	14	i	-1
O=C(N/N=C/c1cccc(O)c1)N/N=C/c1cccc(O)c1	-2	3	1	6	+	0
Cc1ccc(C(=O)CSc2nc(-c3ccccc3)ccc2C#N)cc1	-2	-3	1	-3	+	4
C(=C\n1nnc2ccccc21)/c1ccccn1	-2	-4	1	9	i	-2
CCN1/C(=C2/SC(=S)NC2=O)Sc2ccccc21	-2	-3	2	-19	i	-2
O=C(Cc1cccc(NC(=O)C2CCN(S(=O)(=O)c3cccc([N+](=O)[O-])c3)CC2)c1)Nc1cccc(C(=O)N2CCOCC2)c1	·	2	·	·	i	·
CCc1nn2c(=O)cc(COc3ccc(/C=C4\C(=N)N5N=C(C)SC5=NC4=O)cc3)nc2s1	8	22	-1	47*	i	4
Cc1ccc(-c2nc(N/N=C/c3ccccc3[N+](=O)[O-])c3ccccc3n2)cc1	1	0	0	2	+	1
CC(=O)c1ccc(S(=O)(=O)N2CCN(C(=O)CCC3CCCC3)CC2)cc1	·	-5	·	·	i	·
CCn1cc(C(=O)OCC(=O)NCc2ccccc2Cl)c(=O)c2ccc(C)nc21	-6	-1	0	3	i	17*
CCOC(=O)C1C(=O)NC(c2ccccc2)=NC1c1ccc(Cl)cc1 (centres undefined)	0	-3	2	-1	i	-1
O=S(=O)(NNc1cccc(Cl)n1)c1ccc(Cl)cc1	·	-3	·	·	i	·
COc1ccc(Nc2c3c(nc4ccccc24)CCC3)c(OC)c1	0	-3	-1	-1	i	1
Cc1cc2cc(CNC(=S)Nc3ccc(OC(F)F)cc3)ccc2[nH]1	6	-1	3	3	i	0
Cc1ccc(-c2nn(CCC#N)cc2C=C(C#N)C#N)cc1	-2	2	3	13	i	-9
CCn1c2ccccc2c2cc(/C=N/NC(=O)c3cccc(C)c3)ccc21	-2	16	2	48*	i	3
COc1cc2c(cc1OC)C(c1ccccc1)N(C(=O)CCl)CC2 (centres undefined)	-3	-2	2	16	i	31*
Cc1cc(C(=O)CN2C(=O)NC3(CCCc4ccccc43)C2=O)c(C)n1Cc1ccccc1 (centres undefined)	5	10	2	29	i	0
O=C(CN(C(=O)CCC(=O)Nc1nccs1)c1ccc(F)cc1)NCc1ccc(F)cc1	0	1	1	-15	i	2
COc1cccc(C(CNC(=O)C2CCN(C(=O)Nc3ccccc3)CC2)N(C)C)c1 (centres undefined)	0	-4	2	·	i	·
Cc1ccccc1Nc1c(-c2ccc(N3CCOCC3)cc2)nc2cnccn12	-1	4	4	3	i	4
COc1ccccc1N1CCN(CCN2C(=O)CC(=C3c4ccccc4-c4ccccc43)C2=O)CC1	9	·	3	24	·	2
